m5-HT2A agonist: mouse HTR2A agonism via beta-arrestin recruitment; P35363; CHO-K1 mHTR2A beta-arrestin complementation, luminescence; percent of 30 µM serotonin response; activation, % at 7.6 µM; hit rate 0.66% among 360,000;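 active means activation above a run cutoff, the mean activation of all tested compounds plus 3 SD, cut at about 14% in these data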
APJ antag: blocks the human apelin receptor APJ. P35414. CHO-K1 APJ beta-arrestin complementation, luminescence. inhibition, % at 20 µM. hit rate 0.32% among 330,000. AID 2521;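 active means inhibition above about 40% at 20 µM, limit read from the data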;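 further: cells challenged with 10 nM apelin-13 agonist together with compound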
EBI2 antag: blocks human EBI2 receptor beta-arrestin signaling; P32249; EBI2 beta-arrestin recruitment, luminescence, 7a,25-OHC stimulated; inhibition, % at 5 µM; hit rate 0.81% among 360,000; AID 651636; in the data active means inhibition above about 38%;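 further: enzyme fragment complementation signal reports receptor beta-arrestin coupling in cells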
CXCR6 block: CXCR6 (human) receptor inhibition; O00574; CHO-K1 PathHunter CXCR6 beta-arrestin, luminescence; inhibition, % at 20 µM; hit rate 0.36% among 360,000; AID 602244; in the data active means inhibition above about 34%, passing the limit was not always enough;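 further: antagonist mode with CXCL16 agonist at 10 nM final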
CCR6 antagonist: antagonists of human CCR6 receptor; P51684; CHO-K1 CCR6 PathHunter beta-arrestin, luminescence, CCL20-stimulated; inhibition, % at 20 µM; hit rate 0.49% among 340,000;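 active means compounds whose inhibition of the agonist-driven luminescence signal at 20 µM reaches about 50%, limit read from the data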;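 further: cells stimulated with CCL20 at 14 nM final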
Target sequence (P51684 whole entry, looked up): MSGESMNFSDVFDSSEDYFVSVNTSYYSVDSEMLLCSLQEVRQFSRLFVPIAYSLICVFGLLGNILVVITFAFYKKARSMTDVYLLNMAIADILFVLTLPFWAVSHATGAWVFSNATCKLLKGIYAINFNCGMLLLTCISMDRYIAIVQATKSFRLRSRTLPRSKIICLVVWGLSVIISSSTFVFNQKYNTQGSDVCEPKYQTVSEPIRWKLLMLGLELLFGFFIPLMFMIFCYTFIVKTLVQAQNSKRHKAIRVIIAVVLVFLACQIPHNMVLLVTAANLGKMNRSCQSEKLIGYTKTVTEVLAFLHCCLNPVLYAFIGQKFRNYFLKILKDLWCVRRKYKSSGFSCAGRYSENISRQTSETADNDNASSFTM
APJ ag: APJ receptor agonism; CHO-K1 APJ PathHunter beta-arrestin, luminescence; 0% DMSO wells, 100% apelin; activation, % at 20 µM; hit rate 0.11% among 330,000;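 active means activation more than six SD over the plate average, tested at 20 µM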
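system = engineered CHO-K1 APJ arrestin reporter cells | input = 1000 cells per well | timing = overnight seeding, 90 min compound at 25 °C, 1 h detection | measured by = enzyme-fragment complementation luminescence | read-out = beta-arrestin recruitment to APJ as agonist activity, luminescent signal | control set = negative DMSO alone, positive Apelin-13 at 10 nM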
EBI2 antag conf: EBI2 (human) antagonism, single concentration confirmation. AID 651997. hit rate 29% among 2,400. inhibition, % at 5 µM. EBI2 beta-arrestin luminescence, 7a,25-OHC antagonism. shares compounds with EBI2 antag;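 active means inhibition of at least 50%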
EBI2 ag: activates EBI2, counter-screen for EBI2 antagonists; shares compounds with EBI2 antag; 2,400 tested, under 10 active; EBI2-expressing cells, agonist mode, luminescence, 60 min; 0% vehicle, 100% 7α,25-dihydroxycholesterol control; activation, % at 5 µM; AID 652000;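 active means activation of at least 50%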
bGal counter: inhibits E. coli beta-galactosidase, counter-screen for EBI2 antagonists | AID 652176 | hit rate 1% among 2,400 | purified beta-galactosidase, luminescent Galacton Star, 15 min | inhibition, % at 5 µM | shares compounds with EBI2 antag;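 active means replicate-average signal at least 3 plate SD below neutral wells, shown as high inhibition, flagging enzyme-inhibiting false positives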;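 further: higher means stronger loss of beta-gal luminescence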
Numbers stand for hits; n = inactive; x = not tested or not shown. This is a sample that favours compounds with a hit; in the whole collection about 2.1% have one here.

SMILES	m5-HT2A agonist	APJ antag	EBI2 antag	CXCR6 block	CCR6 antagonist	APJ ag	EBI2 antag conf	EBI2 ag	bGal counter
COC(=O)c1cc(=O)n(CCc2ccc(OC)c(OC)c2)c(=Nc2ccc(F)c(Cl)c2)s1	n	n	63.5	n	n	n	62.1	n	n
O=C(/C=C/c1ccc(F)cc1)NCCC1=CCCCC1	n	n	54.6	n	n	n	n	n	n
C=CCN(C(=O)C1CSC2(C)CCC(=O)N12)c1nc(-c2ccccc2)cs1 (centres undefined)	n	n	48	n	n	n	64	n	n
Cc1cc(C)n2nc3ccccc3c2n1	n	n	n	n	n	n	x	x	x
CC(=O)N(/N=C/c1cccc(C)c1)c1nc(-c2ccc(Br)cc2)cs1	n	n	n	n	n	n	x	x	x
O=C(NCCc1ccccc1)c1oc2ccccc2c1COc1ccccc1	n	x	45.2	n	n	x	n	n	n
COc1ccc(OCC(O)CN2CCN(c3ccc(Cl)cc3)CC2)cc1 (centres undefined)	n	n	46.7	n	n	n	n	n	n
O=C(NC1CC(=O)N(c2ccc(Cl)cc2)C1)N1CCN(C(=O)c2ccco2)CC1 (centres undefined)	n	n	66	n	n	n	n	n	n
CC1=NN(C(N)=S)C(=O)C1N=Nc1ccccc1Cl (centres undefined)	n	n	n	n	n	n	x	x	x
CCN(CC)S(=O)(=O)c1ccc2c(c1)nc(SCC(=O)N1CCCCCC1)n2-c1ccc(OC)cc1	n	n	47.1	n	n	n	56.4	n	n
Cc1c(-n2c(O)c(C3=c4ccccc4=NC3=O)sc2=O)c(=O)n(-c2ccccc2)n1C	n	n	n	n	n	n	x	x	x
O=c1[nH]c(CN2CCN(S(=O)(=O)c3ccccc3C(F)(F)F)CC2)nc2sc3c(c12)CCCC3	n	n	58.5	n	n	n	n	n	n
CC(NC(=O)c1cc(-c2ccc3c(c2)OCO3)nc2ccccc12)C(C)(C)C (centres undefined)	n	n	n	n	n	n	x	x	x
O=C(COC(=O)c1ccc(O)cc1O)NC(=O)NCc1ccccc1	n	n	n	n	n	n	x	x	x
CCC(C)(C)NC(=O)C(c1ccc(C)cc1)N(CC1CCCO1)C(=O)c1csnn1 (centres undefined)	n	n	n	n	n	n	x	x	x
COc1cc(C(=O)N2CCN(C(=O)c3cc(-c4ccc(Br)cc4)n[nH]3)CC2)cc(OC)c1OC	n	n	52.0	n	n	n	n	n	n
CCn1c(SCC(=O)NCC2CCCO2)nnc1-c1c[nH]c2ccccc12 (centres undefined)	n	n	n	n	n	n	x	x	x
CCCCCCSc1ccc(-c2nc3ccc(C)cn3c2NC2CCCCC2)cc1	n	n	45	n	n	n	n	n	n
C=CCn1c(SCC(=O)NNC(=O)Nc2ccc(C)cc2)nnc1-c1ccccc1	n	n	48	n	n	n	n	n	n
O=C(CSc1ccc2ccccc2n1)N1CCC(c2noc3ccc(F)cc23)CC1	n	n	38.0	n	n	n	n	n	n
Cc1ccc(OCC(=O)OCc2nc3scc(-c4ccccc4)c3c(=O)[nH]2)cc1C	n	n	n	n	n	n	x	x	x
COc1ccc(S(=O)(=O)N(C)c2ccc(C(=O)N3CCN(C)CC3)cc2)cc1	n	n	n	n	n	n	x	x	x
CCOc1ccc(NC(=O)COc2ccc(C(=O)NCCc3ccccc3)cc2)cc1	n	n	n	n	n	n	x	x	x
CCOC(=O)C1CCN(C(=O)c2ccc3c(c2)OCCO3)CC1	n	n	n	n	n	n	x	x	x
COC(=O)c1ccc(NC(=O)c2ccc3c(c2)C(=O)N(C)C3=O)cc1	n	n	n	n	n	n	x	x	x
SMILES	m5-HT2A agonist	APJ antag	EBI2 antag	CXCR6 block	CCR6 antagonist	APJ ag	EBI2 antag conf	EBI2 ag	bGal counter
OCC1(CO)COC(c2ccccc2)=N1	n	n	n	n	n	n	x	x	x
COc1cccc2c(O)c(-c3ccccc3)c(=O)[nH]c12	n	n	n	n	n	n	x	x	x
COC(=O)[C@@]1(Cc2ccc(OC)cc2)[C@@H]2C(=CC(=O)[C@H]2CC(=O)C(=O)N2CCCC2)CN1C(=O)c1ccccc1	n	n	47	n	n	n	61	n	n
Cc1ccccc1Nc1nnc(SCC2CCCCO2)s1 (centres undefined)	n	n	n	n	n	n	x	x	x
CCCCN(C(=O)COC(=O)c1sccc1C)c1c(N)n(CCC)c(=O)[nH]c1=O	n	x	n	n	x	x	x	x	x
Cc1cccnc1NC(=S)Nc1ccc(Cl)c(Cl)c1	n	n	n	n	n	n	x	x	x
CCOc1ccc(N(CC(=O)NCCc2ccccc2)S(=O)(=O)c2ccccc2)cc1	n	n	n	n	n	n	x	x	x
C=CCOc1ccc(/C=C2\SC(N3CCCCC3)=NC2=O)cc1	n	n	57.0	n	n	n	n	n	n
CS(=O)(=O)N(CC(=O)N1CCN(c2ccccc2F)CC1)c1cc(C(F)(F)F)ccc1Cl	n	n	65	n	n	n	n	n	n
CCCCn1c(SCC(=O)NCc2ccco2)nc2ccccc2c1=O	n	n	n	n	n	n	x	x	x
Cc1ccc(Cl)cc1N1CCN(C(=O)Cc2c(C(=O)O)[nH]c3ccccc23)CC1	n	n	n	n	n	n	x	x	x
COc1ccc2ccccc2c1CNC(C)CCc1ccccc1 (centres undefined)	n	n	n	n	n	n	x	x	x
CN(C)c1ccc(C(=O)c2ccccc2C(=O)O)cc1[N+](=O)[O-]	n	n	n	n	n	n	x	x	x
CCOC(=O)C1CCN(c2nc3ccccc3nc2C(C#N)C(=O)OCCOC)CC1 (centres undefined)	n	n	n	n	n	n	x	x	x
CN(C)c1ccc(NC(=O)c2sc(SCC(=O)Nc3nccs3)nc2N)cc1	n	n	52	n	n	n	n	n	n
O=C(Nc1cccc(-c2csc(Nc3cccc(C(F)(F)F)c3)n2)c1)c1ccccc1	n	n	46.2	n	n	n	n	n	n
Cc1ccc(CCNC(=O)C23CN(Cc4ccccc4)CC2C(c2cccc([N+](=O)[O-])c2)=NO3)cc1 (centres undefined)	n	n	62.9	n	n	n	n	n	n
COc1cc(-c2nnc(COc3ccc(Cl)cc3C)o2)cc(OC)c1OC	n	n	n	n	n	n	x	x	x
Cc1ccc(C(C)C)c(OCC(=O)N2CCN(c3ncccn3)CC2)c1	n	n	48.4	n	n	n	n	n	n
COc1ccc(/C=C/C(=O)c2cc3c(cc2N)OCO3)cc1	n	n	63	n	n	n	n	n	n
CC(=O)c1cccc(CN(C)CC2CCCN(CCc3ccccc3C)C2)c1 (centres undefined)	n	n	n	n	n	n	x	x	x
Cc1ccc([N+](=O)[O-])cc1N(CC(=O)Nc1ccc(S(=O)(=O)Nc2cccc(C(F)(F)F)c2)cc1)S(C)(=O)=O	n	n	84.3	n	n	n	65.2	n	n

Source: PubChem BioAssay
